Measurements taken from ChEMBL document CHEMBL1629486, “Antimicrobial, antitumor and 5α-reductase inhibitor activities of some hydrazonoyl substituted pyrimidinones” (Eur J Med Chem, 2010).

How the values were obtained:
Type in all cases: functional
SW-620 = experiment: Growth inhibition of human SW620 cells assessed as cell growth at 1 M after 48 hrs by sulforhodamine B assay; design: scale not given: the % may be the effect or the level left
How it was run: (§1)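 NCI 60-cell panel screen, single dose (1.0 M as printed). Cells grown in RPMI 1640 with 5% fetal bovine serum and 2 mM L-glutamine, seeded at 5000–40,000 cells/well, preincubated 24 h at 37 °C in 5% CO2 at 100% humidity, then exposed to compound for 48 h. Sulforhodamine B staining read-out. Result given as growth percent: 100 = no inhibition, 0 = no net growth, negative = lethality.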

NCI-H322M = experiment: Growth inhibition of human NCI-H322M cells assessed as cell growth at 1 M after 48 hrs by sulforhodamine B assay; design: scale not given: the % may be the effect or the level left
How it was run: (§2)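 NCI 60-cell screen at a single high dose. Cells are grown in RPMI 1640 with 5% FBS and 2 mM L-glutamine, then plated at 5000–40,000 cells/well and held 24 h at 37 °C in 5% CO2 at 100% humidity. Drug is then added and plates are incubated another 48 h, with SRB staining as read-out. Results are given as growth percent (100 = no inhibition, 0 = no net growth, negative = lethality).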

MOLT-4 = experiment: Growth inhibition of human MOLT4 cells assessed as cell growth at 1 M after 48 hrs by sulforhodamine B assay; design: scale not given: the % may be the effect or the level left; how it was run: as §2
Rattus norvegicus [1] = experiment: Effect on circulating testosterone and dihydrotestosterone level in sc dosed Sprague-Dawley rat by radioimmunoassay relative to anastrozole
How it was run: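 Serum testosterone and DHT were measured by RIA in ether extracts of serum (0.5 mL serum, 2 mL diethyl ether, 60 s shaking), without chromatography, in rats dosed at several levels. Relative potency is the ED50 of anastrozole divided by the ED50 of the test agent, where ED50 is the dose giving 50% of the pharmacological response.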

DU-145 = experiment: Growth inhibition of human DU145 cells assessed as cell growth at 1 M after 48 hrs by sulforhodamine B assay; design: scale not given: the % may be the effect or the level left; how it was run: as §2
SK-OV-3 = experiment: Growth inhibition of human SKOV3 cells assessed as cell growth at 1 M after 48 hrs by sulforhodamine B assay; design: scale not given: the % may be the effect or the level left; how it was run: as §1
Pseudomonas aeruginosa = experiment: Antimicrobial activity against Pseudomonas aeruginosa at 1 to 5 ug/ml by agar well diffusion method
How it was run: (§3)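 Agar well diffusion against bacteria and fungi. Inhibition zone is scored beyond the control: ++ 0.6–1.0 cm, + 0.1–0.5 cm, 0 no inhibition.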

COLO 205 = experiment: Growth inhibition of human COLO205 cells assessed as cell growth at 1 M after 48 hrs by sulforhodamine B assay; design: scale not given: the % may be the effect or the level left; how it was run: as §2
Penicillium italicum = experiment: Antimicrobial activity against Penicillium italicum at 1 to 5 ug/ml by agar well diffusion method; how it was run: as §3
BT-549 = experiment: Growth inhibition of human BT549 cells assessed as cell growth at 1 M after 48 hrs by sulforhodamine B assay; design: scale not given: the % may be the effect or the level left; how it was run: as §2
HCT-15 = experiment: Growth inhibition of human HCT15 cells assessed as cell growth at 1 M after 48 hrs by sulforhodamine B assay; design: scale not given: the % may be the effect or the level left; how it was run: as §2
HT-29 = experiment: Growth inhibition of human HT-29 cells assessed as cell growth at 1 M after 48 hrs by sulforhodamine B assay; design: scale not given: the % may be the effect or the level left; how it was run: as §2
MDA-MB-231 = experiment: Growth inhibition of human MDA-MB-231 cells assessed as cell growth at 1 M after 48 hrs by sulforhodamine B assay; design: scale not given: the % may be the effect or the level left; how it was run: as §2
U-251 = experiment: Growth inhibition of human U251 cells assessed as cell growth at 1 M after 48 hrs by sulforhodamine B assay; design: scale not given: the % may be the effect or the level left; how it was run: as §1
NCI-H522 = experiment: Growth inhibition of human NCI-H522 cells assessed as cell growth at 1 M after 48 hrs by sulforhodamine B assay; design: scale not given: the % may be the effect or the level left; how it was run: as §2
UACC-257 = experiment: Growth inhibition of human UACC257 cells assessed as cell growth at 1 M after 48 hrs by sulforhodamine B assay; design: scale not given: the % may be the effect or the level left; how it was run: as §1
EKVX = experiment: Growth inhibition of human EKVX cells assessed as cell growth at 1 M after 48 hrs by sulforhodamine B assay; design: scale not given: the % may be the effect or the level left; how it was run: as §2
MDA-MB-468 = experiment: Growth inhibition of human MDA-MB-468 cells assessed as cell growth at 1 M after 48 hrs by sulforhodamine B assay; design: scale not given: the % may be the effect or the level left; how it was run: as §2
Rattus norvegicus [2] = experiment: Effect on circulating testosterone and dihydrotestosterone level in sc dosed Sprague-Dawley rat by radioimmunoassay
How it was run: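 Rats were given a range of doses of the 5α-reductase inhibitors. Serum testosterone and DHT were measured by radioimmunoassay with specific antisera, without prior chromatography. Serum (0.5 mL) was extracted with 2 mL peroxide-free diethyl ether by shaking for 60 s. Levels were compared with vehicle-treated controls, and ED50 was derived.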

NCI-H226 = experiment: Growth inhibition of human NCI-H226 cells assessed as cell growth at 1 M after 48 hrs by sulforhodamine B assay; design: scale not given: the % may be the effect or the level left; how it was run: as §2
MDA-MB-435 = experiment: Growth inhibition of human MDA-MB-435 cells assessed as cell growth at 1 M after 48 hrs by sulforhodamine B assay; design: scale not given: the % may be the effect or the level left; how it was run: as §2
Candida albicans = experiment: Antimicrobial activity against Candida albicans at 1 to 5 ug/ml by agar well diffusion method; how it was run: as §3
NCI-H460 = experiment: Growth inhibition of human NCI-H460 cells assessed as cell growth at 1 M after 48 hrs by sulforhodamine B assay; design: scale not given: the % may be the effect or the level left; how it was run: as §2
SK-MEL-28 = experiment: Growth inhibition of human SK-MEL-28 cells assessed as cell growth at 1 M after 48 hrs by sulforhodamine B assay; design: scale not given: the % may be the effect or the level left; how it was run: as §1
KM12 = experiment: Growth inhibition of human KM12 cells assessed as cell growth at 1 M after 48 hrs by sulforhodamine B assay; design: scale not given: the % may be the effect or the level left; how it was run: as §2
UO-31 = experiment: Growth inhibition of human UO31 cells assessed as cell growth at 1 M after 48 hrs by sulforhodamine B assay; design: scale not given: the % may be the effect or the level left; how it was run: as §1
HL-60(TB) = experiment: Growth inhibition of human HL-60(TB) cells assessed as cell growth at 1 M after 48 hrs by sulforhodamine B assay; design: scale not given: the % may be the effect or the level left
How it was run: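 NCI 60-cell panel, single-dose screen. Cells grown in RPMI 1640 with 5% fetal bovine serum and 2 mM L-glutamine, seeded at 5000–40,000 cells/well and preincubated 24 h at 37 °C in 5% CO2 before drug. Exposure 48 h, then sulforhodamine B staining. Read-out is growth percent: 100 = no inhibition, 0 = no net growth, negative = lethality.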

TK-10 = experiment: Growth inhibition of human TK10 cells assessed as cell growth at 1 M after 48 hrs by sulforhodamine B assay; design: scale not given: the % may be the effect or the level left; how it was run: as §1
T47D = experiment: Growth inhibition of human T47D cells assessed as cell growth at 1 M after 48 hrs by sulforhodamine B assay; design: scale not given: the % may be the effect or the level left; how it was run: as §1
SR = experiment: Growth inhibition of human SR cells assessed as cell growth at 1 M after 48 hrs by sulforhodamine B assay; design: scale not given: the % may be the effect or the level left; how it was run: as §1
CCRF-CEM = experiment: Growth inhibition of human CCRF-CEM cells assessed as cell growth at 1 M after 48 hrs by sulforhodamine B assay; design: scale not given: the % may be the effect or the level left; how it was run: as §2

Q: With CC(=O)c1ccc(N/N=C(\C(=O)c2ccc(Cl)cc2)c2nc(C)cc(=O)[nH]2)cc1 as the compound, how does the Activity (SW-620) read?
A: 98.45%

Q: And the Activity (NCI-H322M)?
A: 100.21%

Q: What about the Activity (MOLT-4) of the same compound?
A: 84.16%

Q: What about the “Ratio ED50” value (Rattus norvegicus [1]) of the same compound?
A: 1.562

Q: And the Activity (DU-145)?
A: 95.47%

Q: What about the Activity (SK-OV-3) of the same compound?
A: 95.27%

Q: And the “diameter of the inhibition zone (DIZ)” value (Pseudomonas aeruginosa)?
A: 0 cm

Q: And the Activity (COLO 205)?
A: 121.73%

Q: What about the “diameter of the inhibition zone (DIZ)” value (Penicillium italicum) of the same compound?
A: 0 cm

Q: What about the Activity (BT-549) of the same compound?
A: 99.42%

Q: And the Activity (HCT-15)?
A: 96.72%

Q: And the Activity (HT-29)?
A: 101.59%

Q: What about the Activity (MDA-MB-231) of the same compound?
A: 85.96%

Q: And the Activity (U-251)?
A: 96.78%

Q: What about the Activity (NCI-H522) of the same compound?
A: 84.76%

Q: And the Activity (UACC-257)?
A: 99.94%

Q: And the Activity (EKVX)?
A: 105.04%

Q: What about the Activity (MDA-MB-468) of the same compound?
A: 94.65%

Q: What about the ED50 (Rattus norvegicus [2]) of the same compound?
A: 0.698 µg/kg

Q: What about the Activity (NCI-H226) of the same compound?
A: 111%

Q: What about the Activity (MDA-MB-435) of the same compound?
A: 95.8%

Q: What about the “diameter of the inhibition zone (DIZ)” value (Candida albicans) of the same compound?
A: 0 cm

Q: What about the Activity (NCI-H460) of the same compound?
A: 103.13%

Q: What about the Activity (SK-MEL-28) of the same compound?
A: 106.93%

Q: What about the Activity (KM12) of the same compound?
A: 100.14%

Q: What about the Activity (UO-31) of the same compound?
A: 75.87%

Q: And the Activity (HL-60(TB))?
A: 115.14%

Q: What about the Activity (TK-10) of the same compound?
A: 120.15%

Q: What about the Activity (T47D) of the same compound?
A: 75.56%

Q: And the Activity (SR)?
A: 62.16%

Q: Which results are given for Cc1cc(=O)[nH]c(/C(=N/Nc2ccccc2)C(=O)c2ccc(Cl)cc2)n1?
A: Activity (SW-620): 94.56%; Activity (NCI-H322M): 107.24%; Activity (MOLT-4): 39.84%; Ratio ED50 (Rattus norvegicus [1]): 5.166; Activity (DU-145): 104.88%; Activity (SK-OV-3): 98.31%; diameter of the inhibition zone (DIZ) (Pseudomonas aeruginosa): 0 cm; Activity (COLO 205): 105.71%; diameter of the inhibition zone (DIZ) (Penicillium italicum): 0 cm; Activity (BT-549): 97.44%; Activity (HCT-15): 112.06%; Activity (HT-29): 105.27%; Activity (MDA-MB-231): 101.67%; Activity (U-251): 106.82%; Activity (EKVX): 103.39%; ED50 (Rattus norvegicus [2]): 0.211 µg/kg; Activity (NCI-H226): 108.67%; Activity (CCRF-CEM): 66.03%; Activity (MDA-MB-435): 107.78%; diameter of the inhibition zone (DIZ) (Candida albicans): 0 cm; Activity (NCI-H460): 108.76%; Activity (SK-MEL-28): 110.14%; Activity (KM12): 101.95%; Activity (UO-31): 116.06%; Activity (HL-60(TB)): 50.74%; Activity (TK-10): 65.49%; Activity (T47D): 77.02%

Q: With Cc1ccc(N/N=C(\C(=O)c2ccc(Cl)cc2)c2nc(C)cc(=O)[nH]2)cc1 as the compound, how does the Activity (SW-620) read?
A: 93.7%

Q: What about the Activity (NCI-H322M) of the same compound?
A: 106.17%

Q: And the Activity (MOLT-4)?
A: 98.62%

Q: And the “Ratio ED50” value (Rattus norvegicus [1])?
A: 6.301

Q: What about the Activity (DU-145) of the same compound?
A: 102.09%

Q: And the Activity (SK-OV-3)?
A: 115.86%

Q: And the “diameter of the inhibition zone (DIZ)” value (Pseudomonas aeruginosa)?
A: 0 cm

Q: And the Activity (COLO 205)?
A: 116.23%

Q: What about the “diameter of the inhibition zone (DIZ)” value (Penicillium italicum) of the same compound?
A: 0 cm

Q: What about the Activity (BT-549) of the same compound?
A: 117.79%

Q: And the Activity (HCT-15)?
A: 110.86%

Q: And the Activity (HT-29)?
A: 110.66%

Q: And the Activity (MDA-MB-231)?
A: 95.9%

Q: What about the Activity (U-251) of the same compound?
A: 103.37%

Q: What about the Activity (UACC-257) of the same compound?
A: 104.52%

Q: What about the Activity (EKVX) of the same compound?
A: 91.46%

Q: And the ED50 (Rattus norvegicus [2])?
A: 0.173 µg/kg

Q: What about the Activity (NCI-H226) of the same compound?
A: 107.41%

Q: And the Activity (CCRF-CEM)?
A: -15.08%

Q: What about the Activity (MDA-MB-435) of the same compound?
A: 123.17%

Q: What about the “diameter of the inhibition zone (DIZ)” value (Candida albicans) of the same compound?
A: 0 cm

Q: What about the Activity (NCI-H460) of the same compound?
A: 105.3%

Q: And the Activity (SK-MEL-28)?
A: 117.97%

Q: And the Activity (KM12)?
A: 114.61%

Q: What about the Activity (HL-60(TB)) of the same compound?
A: 108.59%

Q: And the Activity (TK-10)?
A: 136.08%

Q: And the Activity (T47D)?
A: 88.32%

Q: What about the Activity (SR) of the same compound?
A: 84.35%
